This sample holds only a part of the variants without activity.

First the molecules themselves.
B1: tRNA (parent)
chain: GUUCCGUUGGCGUAAUGGUAACGCGUCUCCCUCCUAAGGAGAAGACUGCGGGUUCGAGUCCCGUACGGAACG

The data set covers variants of B1. Nature of the data set: yeast fitness relative to wild type (ratio to wild type); higher = fitter; tRNA-Arg(CCU), competitive growth, 37 C, YPD. The method, boiled down:
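Gene amplicons from the start population and from each of six end populations were read by 100-nucleotide paired-end sequencing. Those end populations came from pooled Saccharomyces cerevisiae strains carrying tRNA-Arg(CCU) gene variants at the native locus, competed in YPD at 37°C for 24 hours. Fitness relative to wild type was worked out from changes in genotype frequencies. Genotypes needed ≥ 100 starting reads, and estimates < 0.5 were set to 0.5.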
Take GUUCCGUUGACGUAAUGGUAACGCGUCUGCCUCCUAAGGAGAUGACUGCGGGGUCGAGUCCCGUACGGAACG [G10A C29G A43U U53G]: the yeast fitness is no more than 0.5.

Consider GUUCCGUUGACGUAAUGGUAACGUGUCUCCCUCCUAAGGAGAAGACUGCGGGUUCGAGUUCCGUACGGAACG [G10A C24U C60U], for which the yeast fitness was no more than 0.5.

For GUUCCGUUGACGUAAUGGUAACGAGUCUCCCUCCUAAGGAGAAGACUGGGGGUUCGACUCCCGUACGGAACG [G10A C24A C49G G58C], the yeast fitness was no more than 0.5.

Consider GUUCCGUUGACGUAAUGGUAACGCGUCUACCUCCUAAGGAGAAGUCUGCGGGUUCGAGUCCCGUACGGAACG [G10A C29A A45U], for which the yeast fitness is no more than 0.5.

For the variant GUUCCGUUGACGUAAUGGUAACGCGUGUCCCUCCUAAGGAGAAGACUGCGGGUUCGAGUCCCGUACGGAACG [G10A C27G], the yeast fitness was found to be 0.551.

As to GUUCCGUUGACGUAAUGGUAACGCGUUUCCCUCCUAAGGAGAAGACUGCGGGUUCGAGUCCCGUACGGAACG [G10A C27U], the yeast fitness amounted to 0.817.

As to GUUCCGUUGACGUAAUGGUAACGAGUCUCCCUCCUAAGGAGAAGACUGCGGGUUCGAGUCCUGUACGGAACG [G10A C24A C62U], the yeast fitness is no more than 0.5.

In the case of GUUCCGUUGACGUAAUGGUAACGCGUCUACCUCCAAAGGAGAAGACUGCGGGUUCAAGUCCCGUACCGAACG [G10A C29A U35A G56A G67C], the yeast fitness was no more than 0.5.

Take GUUCCGUUGACGUAAUGGUAACGCGUGUCCCUGCUAAGGACAAGACUGCGGGUUCGAGUCCCGUGCGAAACG [G10A C27G C33G G41C A65G G68A]: the yeast fitness was no more than 0.5.

For the variant GUUCCGUUGACGUAAUGGUAACGAGUCUCCCUCCUAAGGAGAAGACUGCGGUUUCGAGUCCCGUACGGAACG [G10A C24A G52U], the yeast fitness was no more than 0.5.

GUUCCGUUGACGUAAUGGUAACGAGUCUGCCUCCAUAGGAGAAGACUGCGGGUUCGAGUCCCGUACGGAACG [G10A C24A C29G U35A A36U]: the yeast fitness was no more than 0.5.

For GUUCCGUUGACGUAAUGGUAACGCGUCUUCCUCCUAAGGAGAACACUGCGGGUUCGAGUCCCGUACGGAACG [G10A C29U G44C], the yeast fitness was no more than 0.5.

For GUUCCGUUGACGUAAUGGUAACGGGUCUCCCUCCUAAGGAGAAGACUGCGGGUUCGAGUCCCGUACGAAACG [G10A C24G G68A], the yeast fitness is 0.735.

On to GUUCCGUUGACGUAAUGGUAACGAGUCUCCCUCCUAAGGAGAAGACUGCGGGUUCCAGUCCCGUACGGAACG [G10A C24A G56C], for which the yeast fitness was no more than 0.5.

For GUUCCGUUGACGUAAUGGUAACGCGUCUACCUCGUAAGGAGACGACUGCGGGUUCGAGUCCCGUACGGAACG [G10A C29A C34G A43C], the yeast fitness is 0.68.

For GUUCCGUUGACGUAAUGGUAACGUGUCUCCCUCCUCAGGAGAAGACUGCGGGUUCGAGUCCCGUACGGAACG [G10A C24U A36C], the yeast fitness was no more than 0.5.

For GUUCCGUUGACGUAAUGGUAACGAGUCUCCCUCCUAAGGAGAUGACUACGGGUUCGAGUCCCGUACGGAACG [G10A C24A A43U G48A], the yeast fitness was no more than 0.5.

On to GUUCCGUUGACGUAAUGGUAACGUGUCUCCCUCCUAAGGAGAAGACUGUGGGUUCGAGUCCCGUACGGAACG [G10A C24U C49U], for which the yeast fitness stood at 0.53.

For GUUCCGUUGACGUAAUGGUAACGCGUCUGCCUCCUAAGGAGAAGACUGCGGGAUCCAGUCCGGUACGGAACG [G10A C29G U53A G56C C62G], the yeast fitness was no more than 0.5.

For the variant GUUCCGUUGACGUAAUGGUAACGCGUCUGCCUCCUAAGCAGAAGACUGCGGGUUCGAGUCCCGUACGGAACG [G10A C29G G39C], the yeast fitness was no more than 0.5.

GUUCCGUUGACGUAAUGGUAACGCGUCUGCCUCGUAAGGAGAAGACUGCGGGUUCGAGUCCCGUACGGAACG [G10A C29G C34G]: the yeast fitness is no more than 0.5.

With GUUCCGUUGACGUAAUGGUAACGAGUCUCCCUUCUAAGGAGAAGACUGCGGGUUCGUGGCCCGUACGGAACG [G10A C24A C33U A57U U59G], the yeast fitness was no more than 0.5.

With GUUCCGUUGACGUAAUGGUAACGCGUGUCCCUCCUAAAGAGGAGACUGCGGGUUCGAGUCCCGUACGGAACG [G10A C27G G38A A42G], the yeast fitness was 0.661.

GUUCCGUUGACGUAAUGGUAACGCGUGUCCCUCCUAAGGAGAAGACUGCGGGUUCGAGUACCGUACGGAACG [G10A C27G C60A]: the yeast fitness was no more than 0.5.

Turning to GUUCCGUUGACGUAAUGGUAACGCGUCUUGCUCAUAAGGAGAAGACUGCGGGUUCGAGUCCCGUACGGAACG [G10A C29U C30G C34A], the yeast fitness was no more than 0.5.

For GUUCCGUUGACGUAAUGGUAACGCGUCUACCUCCUAAGGAGAAGACUGCGGGUUCGAGUCCCGUACGGAACG [G10A C29A], the yeast fitness came out at 0.574.

With GUUCCGUUGACGUAAUGGUAACGAGUCUCCCUCCUAAGGAGACGACUGCGGGUUCGAGUCCCGUACGGAACG [G10A C24A A43C], the yeast fitness was no more than 0.5.

As to GUUCCGUUGACGUAAUGGUAACGGGUCUCCCUCCUAAGGAGAAGACUGCGGGUUCGAGUCCCGUACGGAACG [G10A C24G], the yeast fitness came to 0.517.

As to GUUCCGUUGACGUAAUGGUAACGUGUCUCCCUCCUAAGGAGAAGACUGCGGGUUCGAGUCCCGUACGGAACG [G10A C24U], the yeast fitness turned out to be 0.977.

GUUCCGUUGACGUAAUGGUAACGCGUAUCCCUCCUUUGGAGAAGACUCCGGGUUCGAGUCGCGUACGGUACG [G10A C27A A36U A37U G48C C61G A69U]: the yeast fitness was 0.576.

As for GUUCCGUUGACGUAAUGGUAACGCGUCUACCUCCUAAGGAGAAGACUGCGGGUUCGAGUCCCGUAUUAAACG [G10A C29A C66U G67U G68A], the yeast fitness was 0.56.

As to GUUCCGUUGACGUAAUGGUAACGGGUCUCCCUCUUAAGGAGAAGACUGCGGGUUCGAGUCCCCUACGGAACG [G10A C24G C34U G63C], the yeast fitness was no more than 0.5.

GUUCCGUUGACGUAAUGGUAACGGGUCUCCCUCCUAAGCAGAAGACUGCGGGUUCGAGUCCCGUAUGGAACG [G10A C24G G39C C66U]: the yeast fitness is no more than 0.5.

On to GUUCCGUUGACGUAAUGGUAACGAGUCUCAGUCCUAAGGAGAUGACUGCGGGUGCGAGUCCGGUACGGAACG [G10A C24A C30A C31G A43U U54G C62G], for which the yeast fitness is 0.544.

For GUUCCGUUGACGUAAUGGUAAUGCGUCUCCCUCCUAAGGAGAAGACCGCGGGUUCGAGUCCCGUACGAAACG [G10A C22U U47C G68A], the yeast fitness was no more than 0.5.

Consider GUUCCGUUGACGUAAUGGUAACGUGUCUCCCUCCUAAGGAGAAGACUGCGGGUUUGAGUCCCGUAUGGAACG [G10A C24U C55U C66U], for which the yeast fitness was found to be 0.52.

In the case of GUUCCGUUGACGUAAUGGUAACGCGUCUACCUCCUAAGGAGAAGACUGCGGGUUCGCGACCCGUACGGAACG [G10A C29A A57C U59A], the yeast fitness was no more than 0.5.

As for GUUCCGUUGACGUAAUGGUAACGCGUAUCCCUCCUAUGGAGAAGACUGCGGAUCCCGGUCCCGUACGGAACG [G10A C27A A37U G52A U54C G56C A57G], the yeast fitness is no more than 0.5.

Values taken from the RNAGym collection of RNA variant scans (doi:10.1126/science.aae0568).
